{"source": "ChEMBL document CHEMBL1142963", "about": "“Novel sigma receptor ligands: synthesis and biological profile” (J Med Chem, 2007)", "key": {"Rattus norvegicus": {"species_on_record": "Rattus norvegicus", "experiment": "Increase in TG-2 expression in albino Wistar rat primary astroglial cells at 25 uM after 24 hrs", "type": "functional", "how_it_was_run": "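Primary Wistar rat astrocytes at 14 DIV were exposed to ligand 25 µM for 24 h. Densitometric percentage of TG-2 versus untreated control; HUVEC extract as positive control. Mean ± SD of four experiments.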"}, "[1]": {"molecular_target": "T1, Adrenergic receptor alpha-2 (Rattus norvegicus, UniProt P22086+P19328+P22909)", "T1 sequence (P22086 whole entry)": "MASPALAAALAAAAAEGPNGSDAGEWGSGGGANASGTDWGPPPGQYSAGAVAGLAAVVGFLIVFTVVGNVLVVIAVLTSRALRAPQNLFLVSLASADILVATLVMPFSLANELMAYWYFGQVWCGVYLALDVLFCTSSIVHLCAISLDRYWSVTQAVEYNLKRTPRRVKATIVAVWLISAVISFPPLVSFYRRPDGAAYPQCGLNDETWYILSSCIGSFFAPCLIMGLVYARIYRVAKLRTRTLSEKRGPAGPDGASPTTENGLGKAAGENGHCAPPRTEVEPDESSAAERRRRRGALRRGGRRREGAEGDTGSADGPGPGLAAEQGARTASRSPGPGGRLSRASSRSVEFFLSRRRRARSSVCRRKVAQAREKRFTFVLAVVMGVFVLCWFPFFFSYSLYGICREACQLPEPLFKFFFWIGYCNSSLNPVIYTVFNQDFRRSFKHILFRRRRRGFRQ", "T1 sequence (P19328 whole entry)": "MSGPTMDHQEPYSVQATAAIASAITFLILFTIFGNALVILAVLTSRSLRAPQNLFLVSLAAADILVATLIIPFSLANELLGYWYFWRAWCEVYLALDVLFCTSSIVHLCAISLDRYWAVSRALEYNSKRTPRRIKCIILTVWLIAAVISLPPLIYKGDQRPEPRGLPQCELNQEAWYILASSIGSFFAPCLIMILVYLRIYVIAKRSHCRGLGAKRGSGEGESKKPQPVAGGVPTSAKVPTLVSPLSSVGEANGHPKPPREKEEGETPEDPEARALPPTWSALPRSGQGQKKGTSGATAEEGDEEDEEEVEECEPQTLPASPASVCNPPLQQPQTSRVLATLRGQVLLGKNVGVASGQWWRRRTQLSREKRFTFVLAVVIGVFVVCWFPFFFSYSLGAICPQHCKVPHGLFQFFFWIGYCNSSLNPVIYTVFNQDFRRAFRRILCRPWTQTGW", "T1 sequence (P22909 whole entry)": "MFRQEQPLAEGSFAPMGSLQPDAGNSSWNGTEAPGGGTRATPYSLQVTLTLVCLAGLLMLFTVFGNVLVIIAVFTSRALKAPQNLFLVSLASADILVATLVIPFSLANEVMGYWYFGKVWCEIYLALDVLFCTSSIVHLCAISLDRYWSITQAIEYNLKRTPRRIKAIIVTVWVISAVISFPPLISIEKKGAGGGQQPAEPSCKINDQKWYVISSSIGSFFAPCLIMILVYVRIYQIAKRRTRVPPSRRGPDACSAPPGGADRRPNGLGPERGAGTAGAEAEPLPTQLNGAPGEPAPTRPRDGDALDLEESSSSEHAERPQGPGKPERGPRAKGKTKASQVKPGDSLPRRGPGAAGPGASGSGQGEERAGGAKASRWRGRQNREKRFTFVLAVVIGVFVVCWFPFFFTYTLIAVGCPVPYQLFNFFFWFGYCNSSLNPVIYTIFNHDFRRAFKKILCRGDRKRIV", "experiment": "Displacement of 3H]RX821002 from rat cortex adrenergic alpha-2 receptor", "how_it_was_run": "(§1)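 Rat brain tissue by target: striatum for D1, D2 and DAT; olfactory tubercle for D3; cortex for muscarinic, 5-HT3, 5-HT2A, α1, α2, H1, NMDA and SERT; guinea pig cortex for 5-HT4. Inhibitors at seven to nine concentrations. After incubation, samples were filtered on glass fibre filters, washed three times with ice-cold buffer and counted by liquid scintillation. Ki values were derived by curve fitting.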"}, "[2]": {"experiment": "Displacement of [3H]MK-801 from rat cortex NMDA channel", "how_it_was_run": "as §1"}, "[3]": {"experiment": "Displacement of [3H]DTG rom guinea pig brain sigma 2 receptor", "design": "species or system Cavia porcellus"}, "D(3) dopamine receptor": {"molecular_target": "D(3) dopamine receptor (Rattus norvegicus, UniProt P19020)", "sequence (P19020 whole entry)": "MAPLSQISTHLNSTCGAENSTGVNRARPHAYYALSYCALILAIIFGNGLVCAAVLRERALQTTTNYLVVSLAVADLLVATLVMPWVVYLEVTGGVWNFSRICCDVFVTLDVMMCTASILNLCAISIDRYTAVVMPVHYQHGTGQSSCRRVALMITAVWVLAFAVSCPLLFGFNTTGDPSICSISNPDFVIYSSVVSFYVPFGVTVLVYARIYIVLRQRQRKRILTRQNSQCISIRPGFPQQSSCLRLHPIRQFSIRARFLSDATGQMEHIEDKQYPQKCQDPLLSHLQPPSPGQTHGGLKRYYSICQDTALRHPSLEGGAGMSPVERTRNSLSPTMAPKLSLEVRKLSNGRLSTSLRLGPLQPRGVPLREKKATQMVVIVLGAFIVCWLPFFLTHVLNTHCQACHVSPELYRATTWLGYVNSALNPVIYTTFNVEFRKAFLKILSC", "experiment": "Displacement of [3H]7OH-DPAT from rat olfactory tubercle dopamine D3 receptor", "type": "tissue-based", "how_it_was_run": "as §1"}, "[4]": {"molecular_target": "5-hydroxytryptamine receptor 6 (Rattus norvegicus, UniProt P31388)", "sequence (P31388 whole entry)": "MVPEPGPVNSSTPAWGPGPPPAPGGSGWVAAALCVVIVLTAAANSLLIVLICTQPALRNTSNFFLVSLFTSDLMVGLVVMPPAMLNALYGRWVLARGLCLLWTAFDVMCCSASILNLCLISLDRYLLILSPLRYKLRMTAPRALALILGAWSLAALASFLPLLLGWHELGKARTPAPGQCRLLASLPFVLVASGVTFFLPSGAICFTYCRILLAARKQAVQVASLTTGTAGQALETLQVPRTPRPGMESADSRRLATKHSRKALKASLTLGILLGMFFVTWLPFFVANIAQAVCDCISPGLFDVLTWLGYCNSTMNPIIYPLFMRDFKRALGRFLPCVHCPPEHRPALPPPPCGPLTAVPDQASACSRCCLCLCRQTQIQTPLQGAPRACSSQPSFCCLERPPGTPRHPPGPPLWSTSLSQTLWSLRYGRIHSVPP", "experiment": "Displacement of [3H]5HT from rat cloned 5HT6 receptor expressed in HEK293 cells", "type": "cell-based", "how_it_was_run": "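Membranes from HEK-293 cells expressing cloned rat 5-HT6 receptor. Inhibitors at seven to nine concentrations. After incubation, samples were filtered on glass fibre filters, washed three times with ice-cold buffer and counted by liquid scintillation. Ki values were derived by curve fitting.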"}, "[5]": {"molecular_target": "Muscarinic acetylcholine receptor", "experiment": "Displacement of [3H]QNB from rat cortex muscarinic receptor", "how_it_was_run": "as §1"}}, "note": "Activity calls are given as the source filed them. The rule behind the calls is not given here.", "data": [{"smiles": "COC(=O)C1(c2ccc(C)cc2)CC1CN1CCC(O)(c2ccccc2)CC1", "note": "(configuration not stated)", "values": [{"measurement": "Activity", "setting": "Rattus norvegicus", "result": "Active"}, {"measurement": "Ki", "setting": "[1]", "result": 9.414, "unit": "µM"}, {"measurement": "Ki", "setting": "[2]", "result": "> 10", "unit": "µM"}, {"measurement": "Ki", "setting": "[3]", "result": 50.8, "unit": "nM"}, {"measurement": "Ki", "setting": "D(3) dopamine receptor", "result": 4.9, "unit": "µM"}, {"measurement": "Ki", "setting": "[4]", "result": "> 10", "unit": "µM"}, {"measurement": "Ki", "setting": "[5]", "result": "> 10", "unit": "µM"}]}]}
